Measured values as given in PMC8473721 (Journal of Inflammation Research, 2021).

Test system: MCF-7 human breast tumor xenograft
Assay: In vivo anticancer activity in human breast tumor xenograft model
Design: species or system female nude (nu/nu) mice
Conditions: 10 mg/kg BW
Method in brief: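 Female nu/nu mice (6~7 weeks) were given about 1.5×10^7 MCF-7 cells subcutaneously in the dorsal back, in medium:Matrigel 1:1. Estradiol cyclopentyl propionate (100 µg/mouse) was given s.c. twice weekly. Once tumors reached ≥5 mm, mice were randomised, six per group, to 5 mg/kg BW test compound for 45 days, paclitaxel 10 mg/kg, or vehicle. Tumor size, BW and toxicity signs were recorded every 4 days.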

With `CC(=O)O[C@H]1C(=O)[C@@]2(C)[C@H]([C@H](OC(=O)c3ccccc3)[C@]3(O)C[C@H](OC(=O)[C@H](O)[C@@H](NC(=O)c4ccccc4)c4ccccc4)C(C)=C1C3(C)C)[C@]1(OC(C)=O)CO[C@@H]1C[C@@H]2O` [paclitaxel] the tumor growth was “significantly (p<0.001) inhibited tumor growth”.
